# Source: ChEMBL document CHEMBL5653632, “PRMT5 inhibition disrupts splicing and stemness in glioblastoma” (Nat Commun, 2021)
# The source made the active and inactive calls. No cut-off for these calls is given here.
# Columns and labels:
# [1] = Antiproliferative activity against human G613 cells incubated for 9 to 12 days by IncuCyte zoom live-cell imaging analysis; format: functional, cell-based
# In short: (§1)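 Adherent GSC lines on poly-L-ornithine/laminin in serum-free EGF/bFGF medium were exposed to nine concentrations from 3 nM to 30 µM, with three technical replicates per dose. Exposure lasted 9–20 days until DMSO controls were confluent, with drug-containing medium refreshed every 5 days. IncuCyte confluence was normalized to DMSO. Curves were built at the 95th percentile of DMSO time-to-confluence, and AAC was derived with PharmacoGx.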
# [2] = Antiproliferative activity against human BT147 cells incubated for 9 to 12 days by IncuCyte zoom live-cell imaging analysis; format: functional, cell-based
# [3] = Antiproliferative activity against human G567 cells incubated for 9 to 12 days by IncuCyte zoom live-cell imaging analysis; format: functional, cell-based; in short: as §1
# [4] = Antiproliferative activity against human G571 cells incubated for 9 to 12 days by IncuCyte zoom live-cell imaging analysis; format: functional, cell-based; in short: as §1
# [5] = Antiproliferative activity against human BT301 cells incubated for 9 to 12 days by IncuCyte zoom live-cell imaging analysis; format: functional, cell-based
# [6] = Antiproliferative activity against human BT189 cells incubated for 9 to 12 days by IncuCyte zoom live-cell imaging analysis; format: functional, cell-based
# G411 [7] = test: Induction of senescence in human G411 cells at 1 uM after 5 days by SA-beta-galactosidase based assay; format: functional, cell-based; conditions: time 5.0 day
# In short: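 GSCs were treated at 1 µM for 5 days, with SGC2096 and DMSO as controls and n = 3. Cells were fixed in 4% paraformaldehyde for 5 min at RT, stained overnight with SA-β-gal solution, and counterstained with nuclear fast red. Blue cells were counted as a fraction of total cells.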
# [8] = Antiproliferative activity against human BT67 cells incubated for 9 to 12 days by IncuCyte zoom live-cell imaging analysis; format: functional, cell-based
# [9] = Antiproliferative activity against human BT238 cells incubated for 9 to 12 days by IncuCyte zoom live-cell imaging analysis; format: functional, cell-based
# G837 = test: Inhibition of cell growth in human G837 cells pretreated with compound for 14 days followed by compound washout and measured after 14 days; format: functional, cell-based; conditions: time 14.0 day
# In short: (§2)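 GSC lines were treated with 1 µM for 14 days. Compound was then washed out, and growth was followed for a further 14 days.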
# [10] = molecular target: Protein arginine N-methyltransferase 5 (Homo sapiens) (UniProt O14744); test: Inhibition of PRMT5 in human G729 cells assessed as reduction in SDMA level at 1 uM after 7 days by Western blot analysis; format: cell-based; conditions: time 7.0 day
# [11] = Antiproliferative activity against human G637 cells incubated for 9 to 12 days by IncuCyte zoom live-cell imaging analysis; format: functional, cell-based; in short: as §1
# G583 = test: Inhibition of cell growth in human G583 cells pretreated with compound for 14 days followed by compound washout and measured after 14 days; format: functional, cell-based; conditions: time 14.0 day; in short: as §2
# [12] = Antiproliferative activity against human G584 cells incubated for 9 to 12 days by IncuCyte zoom live-cell imaging analysis; format: functional, cell-based; in short: as §1
# [13] = Antiproliferative activity against human G752 cells incubated for 9 to 12 days by IncuCyte zoom live-cell imaging analysis; format: functional, cell-based; in short: as §1
# [14] = Antiproliferative activity against human HF5205 cells incubated for 9 to 12 days by IncuCyte zoom live-cell imaging analysis; format: functional, cell-based
# In short: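 Adherent culture on poly-L-ornithine/laminin in serum-free NS-A medium with EGF and bFGF (10 ng/mL each) and heparin. Nine concentrations (3 nM–30 µM), three technical replicates per dose, DMSO control, medium and drug refreshed every 5 days, run until DMSO wells were confluent (9–20 days). Confluence was imaged live and normalized to DMSO. Curves were taken at the 95th percentile of time to DMSO confluence, and AAC was calculated.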
# [15] = Antiproliferative activity against human BT94 cells incubated for 9 to 12 days by IncuCyte zoom live-cell imaging analysis; format: functional, cell-based
# G561 = test: Inhibition of cell growth in human G561 cells pretreated with compound for 14 days followed by compound washout and measured after 14 days; format: functional, cell-based; conditions: time 14.0 day; in short: as §2
# G411 [16] = test: Inhibition of cell growth in human G411 cells pretreated with compound for 14 days followed by compound washout and measured after 14 days; format: functional, cell-based; conditions: time 14.0 day; in short: as §2
# [17] = Antiproliferative activity against human G719 cells incubated for 9 to 12 days by IncuCyte zoom live-cell imaging analysis; format: functional, cell-based; in short: as §1
# [18] = Toxicity in NSG mouse assessed as tolerability at 50 mg/kg, po administered as 3 days on and 4 days off schedule and measured upto 8 weeks; format: organism-based; conditions: in vivo, 1344 h
# In short: (§3)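 NSG mice, 3 per group, dosed orally in weekly cycles of 3 days on and 4 days off. Weight and condition were recorded twice weekly. Mice losing more than 20% body weight were sacrificed.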
# G411 [19] = test: Antitumor activity against human G411 cells xenografted in NSG mouse assessed as reduction in dense cell growth at 50 mg/kg, po administered as 3 days on and 4 days off schedule for 4 cycles; format: functional, organism-based; conditions: time 28.0 day
# In short: (§4)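 Female NSG mice aged 5–10 weeks received 2 × 10^4 G411 GSCs stereotaxically into the forebrain (2 mm lateral, 1 mm posterior to bregma, 3 mm deep). From 1 week post-implant, mice got 50 mg/kg by oral gavage in 1% HEC/0.25% Tween 80/0.05% antifoam, 3 days on/4 off, for 4 cycles or until endpoint. Endpoint brains went to H&E; tumor tissue went to SDMA western blot.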
# G411 [20] = test: Antitumor activity against human G411 xenografted in NSG mouse assessed as mean survival time at 50 mg/kg, po administered as 3 days on and 4 days off schedule for 4 cycles (reference value: 30 days); format: functional; conditions: time 28 day
# In short: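 Female NSG mice, 5–10 weeks old, 12 per group. 2 × 10^4 G411 cells were injected stereotactically into the forebrain, 3 mm deep. Oral gavage started 1 week later in vehicle of 1% HEC/0.25% Tween 80/0.05% antifoam, given daily for 3 days then 4 days off, for 4 cycles or until end point. Mice were euthanized at neurological symptoms with domed head. Survival was compared by log-rank test.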
# [21] = Toxicity in NSG mouse assessed as body weight loss at 50 mg/kg, po administered as 3 days on and 4 days off schedule and measured upto 8 weeks; format: organism-based; conditions: in vivo, 1344 h; in short: as §3
# [22] = Antiproliferative activity against human BT50 cells incubated for 9 to 12 days by IncuCyte zoom live-cell imaging analysis; format: functional, cell-based
# [23] = Toxicity in NSG mouse assessed as body weight loss at 50 mg/kg, po administered every other day for 3 weeks; format: organism-based; conditions: in vivo, 504 h
# [24] = Drug concentration in NSG mouse brain at 100 mg/kg, po measured after 24 hrs; format: ADME, organism-based; conditions: read-out: Ct
# In short: (§5)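 Single oral gavage to NSG mice (n = 3) at 25, 50 or 100 mg/kg; a 10× DMSO stock was diluted into 1% HEC/0.25% Tween 80/0.05% antifoam. Sacrifice at 24 h. Plasma came from cardiac-puncture blood. Brains were taken after PBS transcardiac perfusion and flash frozen. LC-MS quantitation used a 10-point standard curve of 10–10,000 ng/mL.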
# G411 [25] = test: In vivo inhibition of PRMT5 in human G411 cells xenografted in NSG mouse assessed as reduction in SDMA level at 50 mg/kg, po administered as 3 days on and 4 days off schedule for 4 cycles; format: functional, organism-based; conditions: time 28.0 day; in short: as §4
# [26] = Drug concentration in NSG mouse plasma at 100 mg/kg, po measured after 24 hrs; format: ADME, organism-based; in short: as §5
# Protein arginine N-methyltransferase 5 (Homo sapiens), sequence (O14744 whole entry): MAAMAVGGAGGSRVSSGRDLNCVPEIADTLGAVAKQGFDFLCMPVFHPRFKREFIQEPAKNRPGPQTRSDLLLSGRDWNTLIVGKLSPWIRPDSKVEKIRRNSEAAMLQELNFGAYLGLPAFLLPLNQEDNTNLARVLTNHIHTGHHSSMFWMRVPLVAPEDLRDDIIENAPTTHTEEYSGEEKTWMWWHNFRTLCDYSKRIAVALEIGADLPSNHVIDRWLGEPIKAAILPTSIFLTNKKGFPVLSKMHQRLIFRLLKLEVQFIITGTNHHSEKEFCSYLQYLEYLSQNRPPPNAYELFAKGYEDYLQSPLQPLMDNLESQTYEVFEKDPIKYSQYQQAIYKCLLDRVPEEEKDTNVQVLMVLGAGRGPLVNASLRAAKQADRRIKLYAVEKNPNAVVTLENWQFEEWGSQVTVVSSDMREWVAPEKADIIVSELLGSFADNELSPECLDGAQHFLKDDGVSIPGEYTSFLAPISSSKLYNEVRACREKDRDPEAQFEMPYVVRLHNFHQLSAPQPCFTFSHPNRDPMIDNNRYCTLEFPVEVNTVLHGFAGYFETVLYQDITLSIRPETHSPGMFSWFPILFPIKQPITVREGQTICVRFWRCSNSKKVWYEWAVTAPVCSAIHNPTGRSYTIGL
structure (smiles),measurement,setting,value
O=C(NC[C@H](O)CN1CCc2ccccc2C1)c1ccnc(NC2CCC2)c1,IC50,[1],19200 nM
same,IC50,[2],170 nM
same,IC50,[3],29300 nM
same,IC50,[4],45600 nM
same,IC50,[5],100 nM
same,IC50,[6],110 nM
same,Activity,G411 [7],Active
same,IC50,[8],50 nM
same,IC50,[9],150 nM
same,inhibition,G837,inactive
same,inhibition,[10],Active
same,IC50,[11],340 nM
same,inhibition,G583,Active
same,IC50,[12],39000 nM
same,EC50,[13],50 nM
same,EC50,[14],7 nM
same,IC50,[15],60 nM
same,inhibition,G561,inactive
same,inhibition,G411 [16],inactive
same,IC50,[17],9230 nM
Nc1ncnc2c1ccn2[C@@H]1O[C@H]([C@H](O)c2ccccc2)[C@@H](O)[C@H]1O,IC50,[2],10 nM
same,Activity,[18],Non-Toxic
same,Activity,G411 [7],Active
same,Activity,G411 [19],Active
same,Time,G411 [20],37 days
same,inhibition,[10],Active
same,Activity,[21],< 10%
same,IC50,[22],20 nM
same,Activity,[23],> 20%
same,concentration at 24 h,[24],269 nM
same,inhibition,G411 [25],Active
same,EC50,[14],9 nM
same,concentration at 24 h,[26],159 nM
